# Screens as filed in PubChem.
# PHOSPHO1 inh = inhibitors of human PHOSPHO1 phosphatase | Q8TCT1 | recombinant PHOSPHO1, absorbance phosphatase assay | inhibition, % at 13.3 µM | 290,000 compounds, 1.1% hits | AID 1565; in the data active = inhibition above about 60%
# hERG rescue = shields human hERG channel from block by proarrhythmic agents; AID 1511; activation (rescue from dofetilide block), less the hit threshold, % at 10 µM; 310,000 compounds, 0.51% hits; CHO-hERG, FluxOR thallium flux, dofetilide IC70 present; Q12809;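 active = activation above the mean of controls blocked by dofetilide plus 5 SD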;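 note: thallium influx through hERG after potassium depolarization seen as dye fluorescence rise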
# KCNQ1 block = blocks the human KCNQ1 potassium channel. 310,000 compounds, 1.3% hits. B-score at 10 µM. CHO-K1 KCNQ1, FluxOR thallium flux fluorescence; stronger effect = higher value;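 active = compounds whose thallium flux B-score, printed positive for inhibition, exceeds three library SD while starting fluorescence stays within three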;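 note: channel opened by potassium depolarization with thallium stimulus after 20 min compound exposure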
# KCNQ1 pot = potentiators or activators of human KCNQ1 potassium channel. AID 2648. 310,000 compounds, 0.35% hits. B-score at 10 µM. P51787. CHO-K1 KCNQ1, thallium flux FluxOR fluorescence; stronger effect = higher value;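 active = fluorescence ratio B-score, a plate-corrected score, at least three library SD, with initial intensity B-score within 5 SD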
#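 assay system = CHO-K1 cells stably expressing KCNQ1 | medium = assay buffer, equal DMSO in all wells | timing = 37 °C overnight plating, 90-min dark dye load, 20-min compound pretreatment | measured by = kinetic FluxOR thallium fluorescence, 10-s 1-Hz baseline, 110-s post-stimulus read | measure = fluorescence change relative to baseline, converted to B score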
# KCNK3 block = human KCNK3 channel inhibition, primary screen; B-score at 10 µM; 340,000 compounds, 0.84% hits; O14649; CHO-KCNK3 thallium flux, FluxOR fluorescence; stronger effect = lower value;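 active = B-score under library mean minus 4 SD, starting fluorescence ratio at most library mean plus 5 SD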;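 note: more negative B-score means stronger inhibition of thallium flux through KCNK3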
# KCNK9 inh = blocks the human KCNK9 two-pore domain potassium channel. B-score at 10 µM. 310,000 compounds, 1.2% hits. HEK293 KCNK9, FluxOR thallium flux fluorescence; stronger effect = lower value;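 active = ratio B-score over 3 SD below the library mean, with starting fluorescence within 5 SD of its mean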;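 note: negative B-score means less thallium flux so channel inhibition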
# KCNK9 inh conf = human KCNK9 inhibitor confirmation. HEK293 KCNK9 cells, FluxOR thallium flux fluorescence. shares compounds with KCNK9 inh. AID 492992. inhibition, % at 10 µM. 4,900 compounds, 43% hits;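 active = thallium signal inhibited by more than 5 SD of the compound-free buffer control wells, on both duplicate plates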;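 note: 0% = assay buffer control wells without compound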
# Kir21 sel = mouse Kir2.1 off-target activity of KCNK9 modulators; shares compounds with KCNK9 inh; Kir2.1 cells, FluxOR thallium flux fluorescence; AID 492993; inhibition, % at 10 µM; 4,900 compounds, 4% hits;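 active = thallium signal drop more than 5 SD beyond the mean of the no-compound control wells, seen in both duplicate plates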;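 note: signal is fluorescence rise after thallium addition divided by baseline fluorescence; plate controls were assay buffer only for no effect and full block by chlorpromazine control for full effect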
# KCNK9 uninduced = non-induced cell nonspecific activity of KCNK9 modulators | shares compounds with KCNK9 inh | non-induced KCNK9-HEK293, FluxOR thallium flux | inhibition, % at 10 µM | 4,900 compounds, 40% hits | AID 492997;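 active = thallium signal drop beyond 5 SD of the untreated control mean, on both duplicate plates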;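 note: plate controls were buffer only IC0 wells for no effect and SID17386958 at its maximal inhibitory level for full effect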
# * marks the source's active call; other numbers are inactive results; i = inactive; / = no result shown. An excerpt weighted towards active compounds, which were near 4% of everything screened.
SMILES,PHOSPHO1 inh,hERG rescue,KCNQ1 block,KCNQ1 pot,KCNK3 block,KCNK9 inh,KCNK9 inh conf,Kir21 sel,KCNK9 uninduced
CC(C)Nc1nc(NC(C)C)nc(SCCOC(=O)Nc2ccc(Cl)cc2Cl)n1,-7,-9,i,i,i,i,i,i,i
O=C(Cc1c(F)cccc1Cl)Nc1nc2ccccc2s1,43,-6,i,i,i,-13*,i,i,50%*
Cc1ccc(-c2nc(N)sc2CC(=O)OCC(=O)N2C(C)CCCC2C)cc1 (configuration not stated),-6,-7,i,i,i,i,i,i,i
C[n+]1c2n(c3ccccc31)N=C(c1cc(C(C)(C)C)c(O)c(C(C)(C)C)c1)CS2,-25,-38,7*,i,-13*,-19*,76%*,46%*,32%*
O=C(N[C@@H](Cc1ccc(Br)cc1)C(=O)O)OCC1c2ccccc2-c2ccccc21,4,-5,i,i,i,i,i,i,i
Cc1ccc(S(=O)(=O)N2CCN(C(=O)COC(=O)c3cc(C)oc3C)CC2)cc1,9,-9,i,i,i,i,/,/,/
Cc1ccc(N=Cc2cc(Cc3ccccc3Cl)cc([N+](=O)[O-])c2O)c(O)c1,-13,-11,i,i,i,-8.8*,i,i,65%*
Cc1ccc(SCC(=O)O/N=C(\N)c2cccc([N+](=O)[O-])c2)cc1,34,-8,i,i,i,i,i,i,28%*
COc1cc(/C=N/O)ccc1OCc1ccc(Cl)cc1,6,-6,i,i,/,i,/,/,/
CCOC(=O)CSc1nc(C2CC2)cc(-c2ccc(Cl)cc2)c1C#N,33,-4,i,i,i,-9.5*,54%*,i,i
O=C(CCN1C(=O)/C(=C/c2ccccc2Cl)SC1=S)Nc1ccccc1C(=O)O,16,-26,i,i,i,i,i,i,i
O=S(=O)(c1ccc(Br)cc1)N1CCN=C1SCc1cccc(F)c1,27,-6,i,i,i,i,/,/,/
CSCCC(NC(=O)c1ccc(Cl)cc1)C(=O)OCC(=O)Nc1cc(Cl)ccc1C (configuration not stated),7,-8,i,i,i,i,/,/,/
CCC(c1nnnn1C(C)(C)C)N1CCN(c2cc(Cl)ccc2C)CC1 (configuration not stated),1,-5,i,i,-8.9*,-9.9*,49%*,i,47%*
COc1ccccc1/C=C/C=N/Nc1cccc(C(=O)O)c1,9,-10,i,i,i,i,/,/,/
Oc1cccc(C(Nc2nccs2)c2ccc3cccnc3c2O)c1 (configuration not stated),16,-17,i,i,i,i,i,i,i
CCCC(=O)NC(Nc1cccc(C(F)(F)F)c1)C(Cl)(Cl)Cl (configuration not stated),-26,-6,8*,i,i,-8.8*,32%*,i,26%*
CCOc1ccc(N(CC(=O)O)S(=O)(=O)c2cccnc2)cc1,2,-10,i,i,i,i,/,/,/
CC1CCN(C(=O)COC(=O)c2ccc(F)c(S(=O)(=O)N3CCOCC3)c2)CC1,24,-5,i,i,i,i,i,i,i
CCCc1c(C)nc2ccc(OC)cc2c1SCCC(=O)O,-4,-12,i,i,i,i,/,/,/
Cc1cc(C)n(CC(O)COc2ccc(Cl)cc2Cl)n1 (configuration not stated),24,-1,i,i,i,i,/,/,/
CSc1ncc(CN2CCN(CCC(C)C)C(CCO)C2)cn1 (configuration not stated),52,-15,i,i,i,i,/,/,/
CCC1=NN2C(=N)/C(=C/c3ccc(OS(=O)(=O)c4ccccc4)cc3)C(=O)N=C2S1,18,-5,i,i,i,i,i,i,i
O=C(Nn1c(SCc2cccc([N+](=O)[O-])c2)nc2ccccc2c1=O)c1ccccc1,-17,-16,i,i,i,-13*,67%*,i,43%*
O=[N+]([O-])c1ccc(S(=O)Cc2ccccc2)c([N+](=O)[O-])c1 (configuration not stated),/,/,/,/,i,/,/,/,/
SMILES,PHOSPHO1 inh,hERG rescue,KCNQ1 block,KCNQ1 pot,KCNK3 block,KCNK9 inh,KCNK9 inh conf,Kir21 sel,KCNK9 uninduced
O=C(c1ccc(Cl)c(S(=O)(=O)N2CCOCC2)c1)N(c1ccccn1)C1CCCCC1,28,-4,i,i,i,i,i,i,i
COc1ccc(-c2nc(-c3ccc4c(c3)OCO4)[nH]c2-c2ccc(OC)cc2)cc1,4,-5,i,i,i,-9.2*,65%*,i,i
O=C(Cc1n[nH]c(=O)c2ccccc12)N1CCN(S(=O)(=O)c2ccc(F)c(Cl)c2)CC1,/,/,/,/,i,/,/,/,/
C#CCCOC(=O)N1C2=NC(C(=O)OC)=C(C(=O)OC)[C@@H]3N(Cc4ccccc4)c4ccccc4[C@]23C[C@H]1C(=O)OC,22,-6,i,i,i,-9.5*,51%*,i,34%*
O=[N+]([O-])c1cccc(COc2ccccc2CN2CCOCC2)c1,/,/,/,/,i,/,/,/,/
COc1ccccc1NS(=O)(=O)c1cc(NC(=O)C(C)C)ccc1N1CCCCC1,4,-4,i,i,i,-11*,52%*,i,35%*
CCC(=O)N(C(=O)CC)N1CCN(c2ccncc2S(=O)(=O)N2CCCCC2)CC1,28,-11,i,i,i,-9.3*,42%*,i,42%*
CN(CC1CCCN(CCc2cccc(C(F)(F)F)c2)C1)C(=O)c1cc2ccccc2o1 (configuration not stated),26,-21,i,i,i,i,i,i,i
CCS(=O)(=O)C1=NN2C(=N)/C(=C\c3ccc(OS(=O)(=O)c4ccccc4)cc3)C(=O)N=C2S1,38,-20,i,i,i,i,/,/,/
O=C1CC(=C(c2ccccc2)c2ccccc2)C(=O)N1CCN1CCN(c2cccc(Cl)c2)CC1,23,-5,i,i,i,i,i,i,i
CN1CC(C(=O)Nc2ccc(F)c(Cl)c2)CC1=O (configuration not stated),8,-3,i,i,i,i,/,/,/
CC1CCCCC1NC(=S)NC(=O)c1ccccc1Cl (configuration not stated),/,/,/,/,i,/,/,/,/
CC[C@@]1(C(=O)OC)N[C@H](CN(C)C(=O)COc2ccccc2)[C@@H]2C(=O)N(Cc3ccccc3)C(=O)[C@@H]21,/,/,/,/,i,/,/,/,/
